Bioassay records as filed in PubChem.
TRPC4 inh: inhibitors of mouse TRPC4 channel; HEK293 TRPC4beta/mu-opioid, DAMGO-evoked Fluo4 calcium flux; stronger effect = lower value; B-score at 10 µM; 300,000 compounds, 0.39% hits; AID 2247;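 active = B-score over 3 SD under the library average, no early fluorescence shift, positive overall ratio signal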
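Assay system: Stable TRPC4beta/mu-opioid receptor HEK293 cells | Reagent: DAMGO in two steps, submaximal then maximal | Compound dosing: Single concentration per test compound | Signal: Fluo4 Ca2+ flux fluorescence | Evaluation: Per-well B score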
TRPC4 PAM: TRPC4 (mouse) allosteric potentiation; Q9QUQ5; HEK293 TRPC4beta/mu-opioid, DAMGO EC20, Fluo-4 Ca2+ flux; stronger effect = higher value; 310,000 compounds, 0.42% hits; B-score at 10 µM;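 active = B-score of calcium response area above 5 SD of library B-scores, with initial fluorescence ratio within 5 SD of library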;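 note: B-score of integrated fluorescence ratio over time as area under calcium response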
TRPC4 agonist: activators of mouse TRPC4 channel. Q9QUQ5. HEK293 TRPC4beta/mu-opioid, Fluo4 calcium fluorescence; stronger effect = higher value. B-score at 10 µM. 310,000 compounds, 0.49% hits;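 active = B-score above 5 SD of library B-scores, and initial fluorescence ratio not above library mean plus 5 SD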;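 note: positive B-score marks a calcium rise read as TRPC4 activation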
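Material: HEK293 stable line with TRPC4beta plus mu-opioid receptor; technique: Fluo4 calcium-sensitive dye fluorescence, kinetic, 1 Hz baseline; timing: Fluo4 dye loading 45 min at room temperature, 110 s recording; controls: assay buffer as low control, maximal DAMGO as high control; read-out: integrated baseline-normalised fluorescence ratio, converted to per-well B score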
Kir21 block: inhibitors of mouse Kir2.1 inward-rectifier potassium channel. HEK293-Kir2.1, FluxOR thallium flux fluorescence; stronger effect = lower value. B-score at 10 µM. 310,000 compounds, 0.85% hits;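 active = fluorescence ratio B-score at or below minus 3 SD of library scores, with starting-brightness B-score within 2 SD, cut at about -4.2 in these data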;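 note: channel flux triggered by added potassium and thallium sulfate stimulus; B-score of peak minus minimum fluorescence over baseline after thallium stimulus; more negative B-score means stronger Kir2.1 block with less thallium influx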
TRPC6 inh: mouse TRPC6 channel inhibition. Q61143. 310,000 compounds, 1.1% hits. AID 2553. HEK293-TRPC6, membrane potential dye, ACh-evoked depolarization; stronger effect = lower value. B-score at 10 µM;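 active = B-score under library mean minus 3 SD, initial fluorescence not abnormally high, positive integrated signal ratio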;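 note: B-score derived from integrated fluorescence ratio over the kinetic read; more negative B-score means stronger inhibition of depolarization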
Target sequence (Q61143 whole entry, looked up): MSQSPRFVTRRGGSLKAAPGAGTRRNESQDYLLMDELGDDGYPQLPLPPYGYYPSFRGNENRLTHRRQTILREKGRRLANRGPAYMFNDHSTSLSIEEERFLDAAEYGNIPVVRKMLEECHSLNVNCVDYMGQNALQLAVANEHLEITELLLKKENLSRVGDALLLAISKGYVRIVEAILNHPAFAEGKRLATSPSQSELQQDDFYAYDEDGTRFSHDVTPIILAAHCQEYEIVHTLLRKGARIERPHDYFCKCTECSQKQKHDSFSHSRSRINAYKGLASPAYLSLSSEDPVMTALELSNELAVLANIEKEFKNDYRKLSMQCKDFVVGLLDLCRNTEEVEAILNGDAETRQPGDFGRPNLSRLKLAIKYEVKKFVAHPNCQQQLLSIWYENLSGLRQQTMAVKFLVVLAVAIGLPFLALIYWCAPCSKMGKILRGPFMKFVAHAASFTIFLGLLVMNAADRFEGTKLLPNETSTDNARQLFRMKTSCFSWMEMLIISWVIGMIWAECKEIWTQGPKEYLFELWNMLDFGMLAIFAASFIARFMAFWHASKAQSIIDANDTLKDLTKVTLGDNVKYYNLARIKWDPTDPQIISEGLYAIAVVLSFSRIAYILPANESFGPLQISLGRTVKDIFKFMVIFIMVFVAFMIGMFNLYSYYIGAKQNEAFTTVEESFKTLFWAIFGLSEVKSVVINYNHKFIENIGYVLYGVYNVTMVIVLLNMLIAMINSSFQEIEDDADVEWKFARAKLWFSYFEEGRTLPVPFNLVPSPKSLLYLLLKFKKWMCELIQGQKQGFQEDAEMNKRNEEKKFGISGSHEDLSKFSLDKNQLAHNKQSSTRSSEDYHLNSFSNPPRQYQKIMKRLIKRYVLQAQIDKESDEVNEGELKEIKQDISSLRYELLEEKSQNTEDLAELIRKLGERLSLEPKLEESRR
TRPC6 act: activates the mouse TRPC6 cation channel. Q61143. HEK293-TRPC6 membrane potential dye fluorescence; stronger effect = higher value. B-score at 10 µM. 310,000 compounds, 0.13% hits. AID 2550;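 active = B-score of the integrated fluorescence ratio above library mean plus 3 SD, and starting fluorescence ratio within library mean plus 5 SD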;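 note: higher score means more depolarization so channel activation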
* hit, by the source's call. Rows were chosen to be rich in hits. Some 2.9% of all compounds tested hit in one or more screens of this group.

`Brc1ccc(OCc2ccccc2)c(CNCC2CCCO2)c1` (configuration not stated) gave TRPC4 inh -6*, TRPC4 PAM inactive, TRPC4 agonist inactive, Kir21 block -2.8, TRPC6 inh inactive and TRPC6 act inactive.
`CCc1ccc2nc3nc(C)cc(C)c3c(N)c2c1` gave TRPC4 inh -6*, TRPC4 PAM inactive, TRPC4 agonist inactive, Kir21 block -1.8, TRPC6 inh inactive and TRPC6 act inactive.
Screening CN(C)CC(CCC(CN(C)C)C(O)(c1ccccc1)c1ccccc1)C(O)(c1ccccc1)c1ccccc1 (configuration not stated) returned TRPC4 inh -8*, TRPC4 PAM inactive, TRPC4 agonist inactive, Kir21 block -5.6*, TRPC6 inh inactive and TRPC6 act inactive.
`N#Cc1nc(Cc2cccc3ccccc23)oc1NCCCN1CCOCC1` gave TRPC4 inh inactive, TRPC4 PAM inactive, TRPC4 agonist inactive, Kir21 block -6*, TRPC6 inh inactive and TRPC6 act inactive.
Screening CSc1nnc(Cc2sc(-c3ccccc3)nc2-c2ccccc2)o1 returned TRPC4 inh inactive, TRPC4 PAM 20*, TRPC4 agonist inactive, Kir21 block 0.11, TRPC6 inh inactive and TRPC6 act inactive.
For CC(NC(=S)Nc1ccc(F)cc1)C(c1cccs1)N1CCOCC1 (configuration not stated) the results were TRPC4 inh inactive, TRPC4 PAM inactive, TRPC4 agonist inactive, Kir21 block 1, TRPC6 inh inactive and TRPC6 act inactive.
`O=C(O)Cc1ccc(NC(=O)c2ccc3c(c2)C(=O)N(CC2CCCO2)C3=O)cc1` (configuration not stated) gave TRPC4 inh inactive, TRPC4 PAM inactive, TRPC4 agonist inactive, Kir21 block -1.7, TRPC6 inh inactive and TRPC6 act inactive.
For COc1cc(OC)cc(C(=O)NC(=S)NNC(=O)[C@H]2C[C@@H]2c2ccccc2)c1 the results were TRPC4 inh inactive, TRPC4 PAM inactive, TRPC4 agonist 192*, Kir21 block 0.93, TRPC6 inh inactive and TRPC6 act inactive.
`CCCN(CCC)CCNC(=O)c1cc2c(-c3ccc(Cl)cc3)nn(C)c2s1` gave TRPC4 inh inactive, TRPC4 PAM inactive, TRPC4 agonist 47*, Kir21 block -3, TRPC6 inh inactive and TRPC6 act inactive.
CC(c1ccco1)N(C(=O)CSc1ccc(Br)cc1)c1ccccn1 (configuration not stated) was read as TRPC4 inh inactive, TRPC4 PAM inactive, TRPC4 agonist inactive, Kir21 block -6.4*, TRPC6 inh inactive and TRPC6 act inactive.
For O=C(/C=C/c1cccc(Br)c1)NC1CCN(Cc2ccccc2)CC1 the results were TRPC4 inh inactive, TRPC4 PAM inactive, TRPC4 agonist inactive, Kir21 block -5.8*, TRPC6 inh inactive and TRPC6 act inactive.
COC(=O)c1ccc2nc(C)c(C)nc2c1 was read as TRPC4 inh inactive, TRPC4 PAM inactive, TRPC4 agonist inactive, Kir21 block 0.05, TRPC6 inh inactive and TRPC6 act inactive.
`COc1ccc(Br)cc1CN(C)CC(=O)NCCc1ccccc1` gave TRPC4 inh inactive, TRPC4 PAM inactive, TRPC4 agonist inactive, Kir21 block -5.5*, TRPC6 inh inactive and TRPC6 act inactive.
CC(=O)c1ccc(N2CCN(C(=O)c3cc4c(s3)CCCC4)CC2)cc1 was read as TRPC4 inh inactive, TRPC4 PAM 10*, TRPC4 agonist inactive, Kir21 block 0.64, TRPC6 inh inactive and TRPC6 act inactive.
Screening CCn1cc(SCC(=O)NCc2ccc3c(c2)OCO3)c2ccccc21 returned TRPC4 inh inactive, TRPC4 PAM inactive, TRPC4 agonist inactive, Kir21 block -4.7*, TRPC6 inh inactive and TRPC6 act inactive.
Screening CCOc1ccc2oc(C(=O)NC3CCN(Cc4ccccc4)CC3)c(C)c2c1 returned TRPC4 inh inactive, TRPC4 PAM inactive, TRPC4 agonist inactive, Kir21 block -0.38, TRPC6 inh inactive and TRPC6 act inactive.
Cc1cccc(-c2cc3nc(C)cc(C)n3n2)c1 was read as TRPC4 inh inactive, TRPC4 PAM inactive, TRPC4 agonist inactive, Kir21 block -1.1, TRPC6 inh inactive and TRPC6 act inactive.
For CC1CC(C)CN(CCCNC(=O)CCC(=O)N2CC(C)Oc3ccccc32)C1 (configuration not stated) the results were TRPC4 inh inactive, TRPC4 PAM inactive, TRPC4 agonist 53*, Kir21 block -0.55, TRPC6 inh inactive and TRPC6 act inactive.
For O=C(COc1ccc(Br)cc1Cl)NC(=O)NCc1ccccc1 the results were TRPC4 inh inactive, TRPC4 PAM inactive, TRPC4 agonist inactive, Kir21 block -0.59, TRPC6 inh inactive and TRPC6 act inactive.
`COc1ccc(S(=O)(=O)NCc2cccs2)cc1` gave TRPC4 inh inactive, TRPC4 PAM inactive, TRPC4 agonist inactive, Kir21 block -1.6, TRPC6 inh inactive and TRPC6 act inactive.
For CCC(C(=O)NC1CCCCC1)n1c(SCc2cccc(C)c2)nc2ccncc21 (configuration not stated) the results were TRPC4 inh inactive, TRPC4 PAM inactive, TRPC4 agonist inactive, Kir21 block 0.09, TRPC6 inh inactive and TRPC6 act inactive.
Screening COc1cc(CNCCN2CCOCC2)ccc1OCc1ccc(Cl)cc1Cl returned TRPC4 inh inactive, TRPC4 PAM inactive, TRPC4 agonist inactive, Kir21 block -7.6, TRPC6 inh inactive and TRPC6 act inactive.
Screening CC(C)CN(C(=O)COC(=O)CCC(=O)c1ccc(Cl)cc1)c1c(N)n(Cc2ccccc2)c(=O)[nH]c1=O returned TRPC4 inh inactive, TRPC4 PAM 114*, TRPC4 agonist inactive, Kir21 block -0.81, TRPC6 inh inactive and TRPC6 act inactive.
Screening O=C(/C=C/c1ccccc1)N1CCCN(C(=O)/C=C/c2ccccc2)CC1 returned TRPC4 inh inactive, TRPC4 PAM inactive, TRPC4 agonist inactive, Kir21 block -0.01, TRPC6 inh inactive and TRPC6 act inactive.
`Cc1cc(-c2ccc(C)c(S(=O)(=O)N3CCN(c4ccccn4)CC3)c2)on1` gave TRPC4 inh inactive, TRPC4 PAM 40*, TRPC4 agonist inactive, Kir21 block 0.36, TRPC6 inh inactive and TRPC6 act inactive.
For Cc1cc(-c2ccc(C)c(S(=O)(=O)N3CCN(c4ccc([N+](=O)[O-])cc4)CC3)c2)on1 the results were TRPC4 inh inactive, TRPC4 PAM inactive, TRPC4 agonist inactive, Kir21 block -0.49, TRPC6 inh inactive and TRPC6 act inactive.
